# GPR7 antagonist: antagonists of human GPR7 (neuropeptides B/W receptor 1). P48145. GPR7-expressing cells, fluorescence antagonist assay. 290,000 tested, 1.1% active. inhibition, % at 4.4 µM; in the data active = inhibition above about 16%, passing the limit was not always enough;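 also: cells stimulated with the agonist NPW; 0% = agonist with vehicle and 100% = vehicle without agonist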
# OX1R antag-1: blocks the human orexin 1 receptor; AID 434989; CHO/OX1R cells, Fluo-8 calcium fluorescence, orexin A; 330,000 tested, 0.43% active; inhibition, % at 5 µM;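 active = inhibition above its plate's threshold, mean inhibition of all tested compounds on the plate plus 3 SD, cut at about 37% in these data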;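 also: 0% = orexin A challenge wells and 100% = SB-334867-A antagonist wells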
# Target sequence (O43613 whole entry, looked up): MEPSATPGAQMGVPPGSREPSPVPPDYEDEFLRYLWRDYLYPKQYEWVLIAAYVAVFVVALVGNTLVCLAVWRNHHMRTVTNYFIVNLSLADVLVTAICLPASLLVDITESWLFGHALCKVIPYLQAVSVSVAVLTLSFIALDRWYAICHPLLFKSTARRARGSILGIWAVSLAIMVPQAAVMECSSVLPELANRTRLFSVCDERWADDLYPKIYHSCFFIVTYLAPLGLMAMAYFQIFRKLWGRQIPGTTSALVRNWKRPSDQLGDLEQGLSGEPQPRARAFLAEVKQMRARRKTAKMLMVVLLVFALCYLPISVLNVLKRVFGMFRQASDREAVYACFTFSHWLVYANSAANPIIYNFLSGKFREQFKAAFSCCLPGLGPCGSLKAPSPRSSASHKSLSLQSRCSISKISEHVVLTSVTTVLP
# OX1R antag-2: antagonists of human orexin 1 receptor (OX1R); OX1R-expressing cells, FRET antagonist read-out; 330,000 tested, 1.8% active; O43613; AID 485270; inhibition, % at 6.6 µM; in the data active = inhibition mostly above about 38%, no sharp cut-off; inactive = mostly below about 40%;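 also: 0% = agonist challenge alone and 100% = reference antagonist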
# TAAR1 antagonist: human TAAR1 antagonism; CHO RD-HGA16 TAAR1, Fluo-8 calcium fluorescence, antagonist; 360,000 tested, 1.5% active; Q96RJ0; AID 624466; inhibition, % at 3 µM;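 active = inhibition above a per-plate cutoff, the mean inhibition of test compounds on that plate plus 3 SD, cut at about 49% in these data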;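 also: 0% = DMSO plus EC80 beta-PEA response and 100% = DMSO alone without agonist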
#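 Material: RD-HGA16 CHO cells with stable hTAAR1 and Gα16; Dosing: single nominal final test compound concentration of 3 µM; Schedule: seeding 17-24 h prior, 75-min 37 °C, 30-min RT dye loading; Detection: kinetic Fluo-8 calcium fluorescence measurement; Measure: % inhibition from peak post-agonist over basal fluorescence ratio; Benchmarks: vehicle and agonist controls.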
# TAAR1 agonist: human TAAR1 agonism; Q96RJ0; CHO RD-HGA16 TAAR1, Fluo-8 calcium fluorescence; vehicle wells 0%, saturating PEA agonist 100%; activation, % at 3 µM; 360,000 tested, 0.99% active; AID 624467;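 active = activation above the mean activation of all test compounds in the run plus 3 SD, cut at about 38% in these data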
#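 Assay system: CHO-derived RD-HGA16 cells with stable Gα16 and human TAAR1; timing: 17-24 h seeding, 75 min 37 °C dye, 30 min RT; read-out: % activation from peak over basal fluorescence ratio, DMSO-to-PEA scaled; measured by: kinetic Fluo-8 calcium fluorescence; benchmarks: low control DMSO, high control PEA (EC100); doses: 3 µM single concentration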
# CHO parental Ca: signal in parental CHO cells, OX1R antagonist counter-screen. parental CHO-K1, ATP-induced calcium, Fluo-8 fluorescence. inhibition, % at 5.6 µM. 330,000 tested, 0.63% active. AID 463079;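 active = inhibition above that plate's mean sample inhibition plus 3 SD, cut at about 26% in these data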;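 also: 0% = ATP-challenged DMSO wells and 100% = DMSO wells without ATP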
#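 Material: Parental CHO cells | Reagent: ATP | Compound dosing: Single nominal dose of 5.6 µM per compound | Detection: Intracellular calcium via Fluo-8 no-wash fluorescent dye | Read-out: % inhibition of ATP-induced calcium mobilization | Benchmarks: Low control ATP plus DMSO, high control DMSO only | Replicates: Singlicate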
# Active calls of the source: *; / = not tested or not shown. A selection: hits, their analogues and other compounds. The true share with any hit is near 4.5%.
SMILES,GPR7 antagonist,OX1R antag-1,OX1R antag-2,TAAR1 antagonist,TAAR1 agonist,CHO parental Ca
O=C(COc1ncnc2cc([N+](=O)[O-])ccc12)N(CCc1ccccc1)Cc1ccccc1,-11,54*,12,15,21,72*
Fc1cccc(CCN2CCNC[C@@H]2CC2CCCCC2)c1,/,-14,0,7,39*,-15
Cn1nc(C(C)(C)C)cc1C(=O)NCc1ccc(N2CCCC2=O)cc1,0,19,30,7,4,37*
C[C@]12C[C@H](O)[C@@H]3c4ccc(O)cc4CCC3[C@@H]1CCC2=O (some centres undefined),-11,-10,14,-17,1,-2
O=C1NC[C@@H](CCCCN2C[C@H](Cc3ccc(O)cc3)N(CCc3ccccc3)C(=O)C2=O)N(Cc2ccccc2)C1=O,/,/,/,-1,2,/
O=c1[nH]c(/C=C\c2ccc(O)c(Cl)c2)nc(O)c1[N+](=O)[O-],-6,-10,51*,-19,4,7
CC1(C(=O)NS(=O)(=O)c2ccc(Br)cc2)CCN1C(=O)Cc1ccsc1 (centres undefined),/,/,/,-2,1,/
Cc1nc2ccccc2c2c1C(=O)NC2=O,-9,-4,39*,/,/,-6
COc1cc(/C=N/O)ccc1Oc1ccc([N+](=O)[O-])cc1[N+](=O)[O-],-4,-24,40,4,23,-18
N=c1n(CC(=O)c2ccc(Br)cc2)c2ccccc2n1Cc1ccccc1,/,-26,10,-4,38*,3
CC(=O)c1ccc2c3c(cccc13)C(=O)N(c1c(C)nn(C)c1C)C2=O,-10,-15,67*,1,3,-12
CSc1ccc(CN2CCC(CO)(Cc3ccc(Cl)cc3)CC2)cc1,30*,-16,-83,10,31,-13
NC(c1csc(Nc2ccccn2)n1)c1ccccc1Cl (centres undefined),/,/,/,-1,11,/
COCCn1c(SCC#N)nnc1-c1ccc([N+](=O)[O-])cc1,2,-15,72*,22,8,-6
CN1/C(=C\C(=S)NC(=O)c2cccc(Br)c2)C(C)(C)c2ccccc21,-2,-20,12,1,1,-11
COc1ccccc1C(=O)Nc1nnc(-c2ccccc2)s1,-7,-20,51*,3,0,-22
CCc1nc2c(OCc3ccc(F)c(F)c3)cccn2c1N(C)C(=O)c1cccs1,/,/,/,-17,5,/
N=c1c(C(=O)NCc2ccccc2)cc2c(=O)n3ccccc3nc2n1CCCN1CCOCC1,/,-12,45*,-2,5,0
CCOC(=O)CSc1c(-c2ccc(Cl)cc2)[nH]c2ccccc12,-11,-33,25,37,0,3
CCN(C(=O)C1CCN(c2nc(-c3ccc(OC)cc3)no2)CC1)c1ccc(OC)cc1,6,-3,19,-14,-2,36*
Cc1cc(C)c(CN2CCN(C(=O)Cn3cc(C)c(=O)[nH]c3=O)CC2)c(C)c1,/,/,/,-12,-1,/
O=C1NC(=S)/C(=C\c2ccc(-c3ccccc3Cl)o2)S1,-5,18,44,50*,9,12
Cc1cccc(CCN(C(=O)c2snc(C(N)=O)c2N)C(C(=O)NCC2CCCO2)c2ccc(F)cc2)c1 (centres undefined),-7,/,/,59*,30,/
CSc1ccccc1OCc1cc(C(=O)NCc2ccc(C)s2)no1,-23,-24,36,6,0,-13
COc1cc(C(=O)OCC(=O)c2c[nH]c3ccccc23)ccc1OCC(=O)N1CCOCC1,9,-15,1,6,5,-2
O=C1C(Cl)=C(Nc2ccccc2)C(=O)c2ccccc21,-11,18,40,2,-3,24
Cc1c(N2C(=O)/C(=C\c3ccc(N(C)C)cc3)N(C)C2=S)c(=O)n(-c2ccccc2)n1C,-2,24,64*,3,4,19
Cc1nn(-c2ccccc2)c(N)c1N=O,-2,-8,61*,-13,1,-6

# From PubChem
